Source: ChEMBL document CHEMBL1135605, “Preparation and characterization of platinum(II) and (IV) complexes of 1,3-diaminepropane and 1,4-diaminebutane: circumvention of cisplatin resistance and DNA interstrand cross-link formation in CH1cisR ovarian tumor cells” (J Med Chem, 2002)

What was measured:
CH1 [1] = experiment: Compound was evaluated against human Ovarian carcinoma cell line CH1cisR; type: functional, cell-based
In short: (§1)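 MTT cell survival assay. Compounds dissolved in 10 mM NaClO4 in distilled water, with 1 mg/mL stocks freshly prepared. Final concentrations 0–200 μM added to the cultures. Survival read 24 h later by absorbance at 520 nm. IC50 (concentration giving 50% cell killing) taken from % survival vs concentration curves. Run in quadruplicate.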

PAM212 [2] = experiment: Compound was evaluated against transformed murine keratinocytes Pam 212-ras cell line; type: functional, cell-based, Mus musculus; in short: as §1
CH1 [3] = experiment: Compound was evaluated against human Ovarian carcinoma cell line CH1; type: functional, cell-based; in short: as §1
A2780 [4] = experiment: Compound was evaluated against human Ovarian carcinoma cell line A2780; type: functional, cell-based; in short: as §1
A2780 [5] = experiment: Compound was evaluated against human Ovarian carcinoma cell line A2780cisR; type: functional, cell-based; in short: as §1
PAM212 [6] = experiment: Compound was evaluated against normal Pam 212 cell line; type: functional, cell-based, Mus musculus; in short: as §1

| Substance | IC50 (CH1 [1]) | IC50 (PAM212 [2]) | IC50 (CH1 [3]) | IC50 (A2780 [4]) | IC50 (A2780 [5]) | IC50 (PAM212 [6]) |
| --- | --- | --- | --- | --- | --- | --- |
| Cis-[Pt(1,3-diaminepropane) 1,1-cyclobutanedicarboxylate] | 8 µM | 64 µM | 4.5 µM | 0.3 µM | 1 µM | 85 µM |
| Cis-[Pt(1,3-diaminebutane)2] 1,1-cyclobutanedicarboxylate | > 200 µM | > 200 µM | > 200 µM | > 200 µM | > 200 µM | > 200 µM |
| Cis-[Pt(1,3-diaminepropane)2(O-Maleate)2] | > 200 µM | > 200 µM | > 200 µM | > 200 µM | > 200 µM | > 200 µM |
| Cis-[Pt(1,3-diaminepropane)2] 1,1-cyclobutanedicarboxylate | > 200 µM | > 200 µM | > 200 µM | > 200 µM | > 200 µM | > 200 µM |
| Cis-[Pt(1,3-diaminebutane)2(OH)2] 1,1-cyclobutanedicarboxylate | > 200 µM | > 200 µM | > 200 µM | > 200 µM | > 200 µM | > 200 µM |
| Cis-[Pt(1,3-diaminepropane)2(O-Glutarate)2] | > 200 µM | > 200 µM | > 200 µM | > 200 µM | > 200 µM | > 200 µM |

Now from value to substance, other results behind:

| IC50 (CH1 [1]) | IC50 (PAM212 [2]) | IC50 (CH1 [3]) | IC50 (A2780 [4]) | IC50 (A2780 [5]) | Substance | IC50 (PAM212 [6]) |
| --- | --- | --- | --- | --- | --- | --- |
| 25 µM | 72 µM | 6 µM | 2 µM | 36 µM | CISPLATIN | 44 µM |
| > 200 µM | > 200 µM | > 200 µM | > 200 µM | > 200 µM | Cis-[Pt(1,3-diaminepropane)2(O-Succinate)2] | > 200 µM |
| > 200 µM | > 200 µM | > 200 µM | > 200 µM | > 200 µM | Cis-[Pt(1,3-diaminebutane)2(O-Succinate)2] | > 200 µM |
| 6 µM | 42 µM | 3.3 µM | 0.32 µM | 0.74 µM | Cis-[Pt(1,3-diaminebutane) 1,1-cyclobutanedicarboxylate] | 100 µM |
| 185 µM | > 200 µM | 52 µM | 18 µM | 178 µM | CARBOPLATIN | > 200 µM |
| > 200 µM | > 200 µM | > 200 µM | > 200 µM | > 200 µM | Cis-[Pt(1,3-diaminepropane)2(OH)2] 1,1-cyclobutanedicarboxylate | > 200 µM |
